Screening results (PubChem)
VIM-2 inhibitor: blocks Pseudomonas aeruginosa VIM-2 metallo-beta-lactamase; purified VIM-2, nitrocefin hydrolysis, epi-absorbance fluorescence; inhibition, % at 5.6 µM; 290,000 tested, 0.89% active; AID 1527;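 active = inhibition above the mean of all tested compounds plus 3 SD, cutoff set per screening run, cut at about 7.5% in these data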;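 note: red hydrolysis product quenches plate fluorescence so inhibitors raise well fluorescence; 0% = enzyme with DMSO and 100% = DMSO without enzyme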
MIN6 prolif: inducers of beta-cell replication in MIN6 cells; 330,000 tested, 0.29% active; MIN6 cells proliferation, ATPlite luminescence, 48 h; cells starved in 0.2% serum; 100% = growth in 10% serum; proliferation, % at 10 µM; AID 2380;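 active = compounds whose signal lies at least 3.5 SD above the mean of all wells on their plate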;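 note: 0% = DMSO-treated cells in low-serum medium and 100% = 10% serum control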
IMP-1 inh: inhibitors of Pseudomonas aeruginosa IMP-1 metallo-beta-lactamase; purified IMP-1, nitrocefin hydrolysis, epi-absorbance fluorescence; AID 1556; 290,000 tested, 0.45% active; inhibition, % at 5.6 µM;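 active = inhibition above the mean plus 3 SD of all compounds in the same screening run, cut at about 4.5% in these data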;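 note: 0% = IMP-1 with DMSO and 100% = DMSO wells lacking enzyme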
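Assay system: purified recombinant IMP-1 beta-lactamase. Input: IMP-1 0.2 nM before substrate addition. Buffer or medium: Zinc- and detergent-supplemented HEPES buffer, pH 7.1. Schedule: 25 °C, 15 min preincubation, 25 min reaction. Signal: Epi-absorbance fluorescence, 480 nm excitation, 530 nm emission. Evaluation: percent inhibition from optical density relative to buffer-blank wells.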
PvdQ inh: P. aeruginosa PvdQ acylase inhibition | purified PvdQ acylase, fluorescence plate reader | inhibition, % at 10 µM | 340,000 tested, 0.063% active | AID 488965; in the data active = inhibition above about 30%, passing the limit was not always enough;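 note: 0% = vehicle neutral wells and 100% = reference inhibitor wells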
ATG4B inhibitor: ATG4B (human) cysteine protease inhibition. AID 504462. ATG4B cleavage of LC3-PLA2, NBD-HPC fluorescence, 1 h. inhibition, % at 8.33 µM. 340,000 tested, 0.51% active; in the data active = inhibition above about 40%
Target sequence (Q9Y4P1 whole entry, looked up): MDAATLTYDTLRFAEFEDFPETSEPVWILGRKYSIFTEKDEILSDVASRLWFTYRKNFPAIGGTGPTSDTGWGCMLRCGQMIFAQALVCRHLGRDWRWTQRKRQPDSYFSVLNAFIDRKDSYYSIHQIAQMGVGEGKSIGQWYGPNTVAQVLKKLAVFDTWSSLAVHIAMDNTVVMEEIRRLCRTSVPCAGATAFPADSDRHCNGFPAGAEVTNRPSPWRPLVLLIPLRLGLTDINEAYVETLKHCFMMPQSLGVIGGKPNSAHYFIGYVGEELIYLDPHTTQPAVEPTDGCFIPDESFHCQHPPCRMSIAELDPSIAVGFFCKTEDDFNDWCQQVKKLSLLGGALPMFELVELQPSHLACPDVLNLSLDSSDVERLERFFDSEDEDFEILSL
HKDC1 inh: blocks human hexokinase HKDC1 activity | 340,000 tested, 0.16% active | recombinant HKDC1, G6PDH/diaphorase resazurin coupled fluorescence | inhibition, % at 20 µM | Q2TB90;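 active = inhibition above about 35% when tested at 20 µM, limit read from the data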;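 note: plate controls were DMSO wells with enzyme for no effect and DMSO wells lacking enzyme for full effect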
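Material: recombinant HKDC1 hexokinase; Amount: HKDC1 at 5 µg/mL; Medium: Tris pH 8.0 buffer with MgCl2, Tween-20, BSA, BME; Schedule: 90 min reaction incubation at room temperature, dark; Technique: coupled resazurin fluorescence, excitation 525 nm, emission 613 nm.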
Starred values were filed as active, the others as inactive; . = no result shown. In the library only some 2% were active in any assay of this set; here they are far more common.

SMILES	VIM-2 inhibitor	MIN6 prolif	IMP-1 inh	PvdQ inh	ATG4B inhibitor	HKDC1 inh
COCCn1c(C)cc(C2=NNC(=Nc3ccccc3)SC2)c1C	0	-3	-1	-7	6	-32
COC1=C(Nc2ccc(C)cc2)C(=O)c2ccccc2C1=O	7	-3	-2	-9	21	-1
O=C(CCn1c(=O)oc2cc(Cl)ccc21)Nc1ccc(N2CCOCC2)cc1	-1	-2	-2	-11	5	3
C=CCNC1=C(Cl)C(=O)c2ccccc2C1=O	1	0	0	10	-2	7
O=C(NCCO)Nc1ccc2nc(-c3ccco3)c(-c3ccco3)nc2c1	4	5	6.4*	.	.	.
O=C(c1sc2cc(Cl)ccc2c1Cl)N1CCN(CCc2ccccn2)CC1	-1	-3	0	-13	-1	-2
Cc1ccc(NC(=O)Nc2c(Cl)cccc2Cl)cn1	-1	-1	-1	24	2	6
CC1CCC(NC(=O)Cn2c(=O)oc3cc(S(=O)(=O)N4CCCC4)ccc32)CC1 (stereo not drawn)	-4	-1	4.9*	5	-4	0
CNc1ccc(/C=C(\CCC(=O)O)c2nc3ccccc3s2)cc1[N+](=O)[O-]	11*	0	-4	-2	11	21
Cc1cc2nc(-c3cccnc3SCC(=O)NC3CC3)[nH]c2cc1C	-2	-3	-4	.	.	.
COC1=C(Nc2ccccc2)C(=O)c2ccccc2C1=O	10*	-5	3	-20	6	-11
CCOc1ccc(-c2cc(C(=O)NCC3CCCO3)c3ccccc3n2)cc1 (stereo not drawn)	1	-1	1	-10	6	-5
COc1ccc(Nc2cc(C)nc3c(C)cccc23)cc1OC	10*	2	-2	11	0	1
O=C(C1COc2ccccc2O1)N1CCN(c2ccc(C(F)(F)F)cn2)CC1 (stereo not drawn)	.	-2	.	-14	-3	0
O=C(Nc1ccc(F)cc1)c1ccc(NC(=O)C2CCCO2)cc1 (stereo not drawn)	-3	-2	7.7*	-9	-4	-3
CCN(CC(=O)Nc1ccc(NC(C)=O)cc1)C(=O)CCCc1nc2ccccc2s1	.	-2	.	-4	0	0
O=C(CCN1C(=O)/C(=C/c2ccccc2Cl)SC1=S)NN1CCOCC1	4	3	4.5*	-6	5	3
CC(Nc1nc(N2CCN(S(C)(=O)=O)CC2)nc2ccccc12)c1ccccc1 (stereo not drawn)	1	-3	4.5*	-12	-13	-4
CC1(C)CCN(Cc2ccccc2)C1CC#N (stereo not drawn)	1	-2	2	13	-3	8
Cc1c(Cl)cccc1NC(=S)NN1CCOCC1	-2	-3	-3	-15	-9	3
CC(=O)c1sc(NCc2ccc(C)cc2)nc1C	0	-3	-1	-12	-8	-4
CC1CCc2c(nc3sc4c(c3c2N)CCCC4)C1 (stereo not drawn)	8.1*	-6	0	-14	15	-6
Cc1ccc(S(=O)(=O)N2CC(C)N(C(=O)N3CCOCC3)C2C)cc1 (stereo not drawn)	-1	8	-1	-6	3	4
CC1CCN(CCCNC(=O)c2ccc3c(Cl)c4c(nc3c2)CCCC4)CC1	11*	-7	-1	-9	-5	-2
Cc1cc(C)c(S(=O)(=O)/N=C2/C=C(Sc3ncn[nH]3)C(=O)c3ccccc32)cc1C	-2	.	-3	-2	-18	64*
SMILES	VIM-2 inhibitor	MIN6 prolif	IMP-1 inh	PvdQ inh	ATG4B inhibitor	HKDC1 inh
CC(C)CCNC(=O)c1cccc(Cl)c1	-2	-4	-2	39*	-3	-5
Cc1c(OC(C)C(=O)NCCCN2CCOCC2)ccc2c3c(c(=O)oc12)CCCC3 (stereo not drawn)	11*	-3	-1	1	-9	0
O=C(CN1C(=O)NC2(CCc3ccccc3C2)C1=O)Nc1ccc(F)cc1 (stereo not drawn)	0	0	1	21	-15	-10
COC(=O)Cc1ccc(NC(=S)NC2CC2)cc1	-2	-1	-3	8	-14	-1
COc1ccc(CN2CCCC(C(=O)c3cccc(OC(C)C)c3)C2)cc1Cn1cccn1 (stereo not drawn)	-6	-2	-2	33*	-2	-4
CCOC(=O)C1CCN(C(=O)c2cc3c(=O)n4cccc(C)c4nc3s2)CC1	10*	0	0	-8	-20	-5
Cc1nc(N)sc1C(=O)Nc1ccccc1	-3	-1	-3	11	1	1
Cc1ccc(S(=O)(=O)NN=C2C3CC4CC(C3)CC2C4)cc1[N+](=O)[O-]	-4	-2	-4	8	-3	-5
CC(C)OC(=O)c1cccc2c1C(=O)c1ccccc1-2	10*	3	-1	-2	-1	0
Cc1ccnc(NC(=O)CNC(=O)c2ccccc2Br)c1	-4	-3	-2	16	-3	-5
Oc1cccc(/C=N/n2c(C3CCCCC3)n[nH]c2=S)c1	-1	1	-5	3	-9	-1
Cc1nn(-c2ccccc2)cc1/C=N/NC(N)=S	-3	-1	-4	.	4	-5
CCOC(=O)/C(C#N)=C/c1ccc(SC)cc1	-2	3	-1	45*	3	0
O=C(Nc1cccc2c1C(=O)NC2=O)c1cccc(N2C(=O)CCC2=O)c1	1	-2	8.8*	8	-4	-11
Cc1ccc(OCc2nnc(-c3ccc(Cl)cc3)o2)cc1	.	-4	.	11	4	-1
COc1ccc(C(=O)Nc2ccccc2-c2ccccc2)cc1Cl	-1	0	5.2*	-14	33	9
O=C(CCCN1C(=O)/C(=C\c2cccs2)SC1=S)Nc1cc([N+](=O)[O-])ccc1O	-6	-7	-4	8	4	10
O=C(CCN1C(=O)/C(=C\c2ccccc2)SC1=S)Nc1ccc(C(=O)O)cc1	-3	0	0	-6	3	10
Cc1cc(CNC(=O)CC2C(=O)NCCN2Cc2ccccc2C(F)(F)F)on1 (stereo not drawn)	-3	4	-3	1	2	-3
COc1ccc(-n2nc3c(N4CCC(C(=O)NCc5ccccc5C)CC4)nnc(C)c3c2C)cc1	3	-8	11*	0	54*	14
COc1ccc2[nH]c(=O)c3c(c2c1)OC(C)(C)C=C3	-2	8	39*	3	2	2
